Results published in ChEMBL document CHEMBL1154223, “Oxygenated lignans from the fruits of Schisandra arisanensis” (2009).

Columns and labels:
Format in all cases: functional
PBMC [1] = assay: Inhibition of human PBMC proliferation assessed as [3H]thymidine uptake at 100 uM after 3 days by scintillation counting
Method in brief: (§1)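 Human PBMC at 2 × 10^6 cells/mL were plated with or without PHA and exposed to test compound at 100 µM. Cultures were kept at 37 °C in humidified 5% CO2-air for 3 days, then pulsed with tritiated thymidine at 1 µCi/well for 16 h. Cells were harvested onto glass fiber filters, and radioactivity was counted by scintillation. Results are given as % inhibition.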

PBMC [2] = assay: Inhibition of 0.2 ug/ml PHA-stimulated human PBMC proliferation assessed as [3H]thymidine uptake at 100 uM after 3 days by scintillation counting; method in brief: as §1
PBMC [3] = assay: Inhibition of 5 ug/ml PHA-stimulated human PBMC proliferation assessed as [3H]thymidine uptake at 100 uM after 3 days by scintillation counting; method in brief: as §1
PBMC [4] = assay: Inhibition of human PBMC proliferation assessed as [3H]thymidine uptake at 5 uM after 3 days by scintillation counting
PBMC [5] = assay: Inhibition of 5 ug/ml PHA-stimulated human PBMC proliferation assessed as [3H]thymidine uptake at 5 uM after 3 days by scintillation counting

| SMILES | inhibition at 100 µM (PBMC [1]) [%] | inhibition (INH) (PBMC [2]) [%] | inhibition (INH) (PBMC [3]) [%] | inhibition at 5 µM (PBMC [4]) [%] | inhibition (INH) (PBMC [5]) [%] |
| --- | --- | --- | --- | --- | --- |
| C/C=C(/C)C(=O)O[C@H]1c2cc(OC)c(OC)c(OC)c2-c2c(cc(O)c(OC)c2OC)C[C@@H](C)[C@@]1(C)O | 44.5 | 67 | 44.3 | – | – |
| COc1cc([C@@H]2c3cc(OC)c(OC)cc3C(=O)[C@@H](C)[C@H]2C)ccc1O | 61 | 82.7 | 95.6 | – | – |
| C/C=C(/C)C(=O)O[C@H]1c2cc3c(c(OC)c2-c2c(cc(OC)c(OC)c2O)C[C@H](C)[C@]1(C)O)OCO3 | 12.7 | 16.4 | 14.6 | – | – |
| CC=C(C)C(=O)O[C@H]1c2cc3c(c(OC)c2-c2c(cc(OC)c(OC)c2OC)C[C@H](C)[C@]1(C)O)OCO3 | 36.1 | 75.2 | 58.9 | – | – |
| C/C=C(/C)C(=O)O[C@H]1c2cc(OC)c(OC)c(O)c2-c2c(cc3c(c2OC)OCO3)C[C@@H](C)[C@@]1(C)O | 47 | 74 | 66.6 | – | – |
| COc1cc2c(c(O)c1OC)-c1c(cc(O)c(OC)c1OC)C[C@H](C)[C@H](C)C2 [ARISANSCHININ F] | 58.5 | 81.7 | 92.9 | – | – |
| COc1cc2c(c(O)c1OC)-c1c(cc(O)c(OC)c1OC)C[C@@H](C)[C@@H](C)C2 [ARISANSCHININ G] | 54.7 | 76.3 | 92.5 | – | – |
| COc1cc([C@@H]2c3cc(OC)c(O)cc3C(=O)[C@@H](C)[C@H]2C)ccc1O [ARISANTETRALONE A] | 59.7 | 78.1 | 91.9 | – | – |
| COc1cc([C@@H]2c3cc(O)c(OC)cc3C(=O)[C@@H](C)[C@H]2C)ccc1O [ARISANTETRALONE B] | 56.9 | 75.3 | 90.8 | – | – |
| COc1cc2c(cc1O)C(=O)[C@@H](C)[C@@H](C)[C@@H]2c1ccc(OC)c(OC)c1 [ARISANTETRALONE C] | 54.1 | 76.3 | 89.3 | – | – |
| COc1cc2c(cc1O)C(=O)[C@H](C)[C@@H](C)[C@@H]2c1ccc(OC)c(OC)c1 [ARISANTETRALONE D] | 34.1 | 70.1 | 83.9 | – | – |
| C/C=C/C[C@@H](C)[C@@H](O)[C@H]1C(=O)N[C@@H](CC)C(=O)N(C)CC(=O)N(C)[C@@H](CC(C)C)C(=O)N[C@@H](C(C)C)C(=O)N(C)[C@@H](CC(C)C)C(=O)N[C@@H](C)C(=O)N[C@H](C)C(=O)N(C)[C@@H](CC(C)C)C(=O)N(C)[C@@H](CC(C)C)C(=O)N(C)[C@@H](C(C)C)C(=O)N1C [CYCLOSPORINE] | – | – | – | 25.5 | 89.9 |
| COc1cc2c(c(OC)c1OC)-c1c(cc3c(c1OC)OCO3)[C@H](OC(=O)c1ccccc1)[C@@](C)(O)[C@@H](C)C2 [GOMISIN G] | 46.2 | 75.8 | 88.6 | – | – |
| COc1cc(C[C@@H](C)[C@@H](C)Cc2cc(O)c(OC)c(OC)c2)cc(O)c1OC [PREGOMISIN] | 63.9 | 83 | 95.6 | – | – |
| COc1cc2c(c(O)c1OC)-c1c(cc(OC)c(OC)c1OC)C[C@@H](C)[C@@H](C)C2 [SCHISANHENOL] | 60.8 | 80.1 | 76 | – | – |
